From the M2OR odorant receptor database come the findings set out here.
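Also: active if original authors judged signal statistically different from baseline.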

The first assay addresses T1, UniProt Q8VGL7.
T1 sequence (whole entry): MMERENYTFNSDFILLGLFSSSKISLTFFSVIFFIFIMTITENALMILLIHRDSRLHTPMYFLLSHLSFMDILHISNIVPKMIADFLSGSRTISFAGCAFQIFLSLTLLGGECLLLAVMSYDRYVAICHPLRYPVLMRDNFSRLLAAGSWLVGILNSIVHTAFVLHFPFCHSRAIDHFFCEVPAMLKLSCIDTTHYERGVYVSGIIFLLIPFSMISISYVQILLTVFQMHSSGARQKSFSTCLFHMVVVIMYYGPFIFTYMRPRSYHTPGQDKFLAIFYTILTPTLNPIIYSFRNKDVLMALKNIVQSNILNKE
The note with it: stereoisomer not certain. In a few lines: (§1)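 Whether a receptor–molecule pair is responsive (active) rests on the original authors' judgment that its measured signal was statistically different from baseline. Pairs without that judgment are non-responsive (inactive). Sources used varied assay methods, commonly transient luciferase assays in mammalian cell lines.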
Take `C=CCOC(=O)Cc1ccccc1`: the “odorant receptor agonist call” value was “inactive”.
Same read-out and setting: under `C=CCc1ccccc1` stands “inactive”.
Turning to `O=c1cc(O)c2ccccc2o1`, the “odorant receptor agonist call” value was “inactive”.
Turning to `CCC1CCC(=O)O1` (configuration not stated), the “odorant receptor agonist call” value is “inactive”.

A further assay deals with T2, UniProt Q8VGM2.
T2 sequence (whole entry): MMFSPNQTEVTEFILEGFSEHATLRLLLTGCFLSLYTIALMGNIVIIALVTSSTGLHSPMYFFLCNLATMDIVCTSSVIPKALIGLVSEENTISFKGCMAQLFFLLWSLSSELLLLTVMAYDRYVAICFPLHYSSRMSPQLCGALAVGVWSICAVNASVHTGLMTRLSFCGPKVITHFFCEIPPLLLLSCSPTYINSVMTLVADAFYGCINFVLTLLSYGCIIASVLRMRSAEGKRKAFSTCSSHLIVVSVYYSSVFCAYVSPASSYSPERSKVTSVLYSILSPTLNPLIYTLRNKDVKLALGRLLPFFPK
The settings on record: stereoisomer not certain. In outline: as §1
On to `C=CCOC(=O)Cc1ccccc1`, for which the “odorant receptor agonist call” value is “inactive”.
Take `C=CCc1ccccc1`: the “odorant receptor agonist call” value is “inactive”.
Consider `O=c1cc(O)c2ccccc2o1`, for which the “odorant receptor agonist call” value is “inactive”.
In the case of `CCC1CCC(=O)O1` (configuration not stated), the “odorant receptor agonist call” value is “inactive”.

Another assay concerns the target T3, UniProt Q8VGP6.
T3 sequence (whole entry): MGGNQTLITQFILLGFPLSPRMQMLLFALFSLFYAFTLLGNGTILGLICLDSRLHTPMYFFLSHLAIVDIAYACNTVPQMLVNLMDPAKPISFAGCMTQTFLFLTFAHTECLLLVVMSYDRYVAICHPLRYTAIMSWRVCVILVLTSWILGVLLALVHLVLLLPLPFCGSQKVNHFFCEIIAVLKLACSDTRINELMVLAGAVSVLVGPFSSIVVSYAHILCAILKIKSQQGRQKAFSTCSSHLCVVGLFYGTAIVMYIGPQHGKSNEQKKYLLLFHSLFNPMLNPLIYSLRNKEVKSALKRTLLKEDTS
The settings on record: stereoisomer not certain. In outline:
as §1
`C=CCOC(=O)Cc1ccccc1`: the “odorant receptor agonist call” value is “active”.
In the case of `C=CCc1ccccc1`, the “odorant receptor agonist call” value was “inactive”.
Consider `O=c1cc(O)c2ccccc2o1`, for which the “odorant receptor agonist call” value was “inactive”.
Consider `CCC1CCC(=O)O1` (configuration not stated), for which the “odorant receptor agonist call” value was “inactive”.

For another assay, the target named is T4, UniProt Q8VGQ3.
T4 sequence (whole entry): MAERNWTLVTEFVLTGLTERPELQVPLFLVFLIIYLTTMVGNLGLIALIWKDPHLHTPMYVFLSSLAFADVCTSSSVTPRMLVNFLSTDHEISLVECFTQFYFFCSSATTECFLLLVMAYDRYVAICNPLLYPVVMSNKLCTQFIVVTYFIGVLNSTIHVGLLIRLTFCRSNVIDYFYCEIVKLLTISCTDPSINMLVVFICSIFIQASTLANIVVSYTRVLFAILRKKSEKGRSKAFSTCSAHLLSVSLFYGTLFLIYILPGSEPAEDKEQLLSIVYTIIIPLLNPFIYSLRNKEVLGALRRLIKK
The settings on record: stereoisomer not certain. In outline:
as §1
Turning to `C=CCOC(=O)Cc1ccccc1`, the “odorant receptor agonist call” value is “inactive”.
The same measure, in the same setting: under `C=CCc1ccccc1` stands “inactive”.
Consider `O=c1cc(O)c2ccccc2o1`, for which the “odorant receptor agonist call” value is “inactive”.
As to `CCC1CCC(=O)O1` (configuration not stated), the “odorant receptor agonist call” value is “inactive”.

The next assay addresses T5, UniProt Q8VGT4.
T5 sequence (whole entry): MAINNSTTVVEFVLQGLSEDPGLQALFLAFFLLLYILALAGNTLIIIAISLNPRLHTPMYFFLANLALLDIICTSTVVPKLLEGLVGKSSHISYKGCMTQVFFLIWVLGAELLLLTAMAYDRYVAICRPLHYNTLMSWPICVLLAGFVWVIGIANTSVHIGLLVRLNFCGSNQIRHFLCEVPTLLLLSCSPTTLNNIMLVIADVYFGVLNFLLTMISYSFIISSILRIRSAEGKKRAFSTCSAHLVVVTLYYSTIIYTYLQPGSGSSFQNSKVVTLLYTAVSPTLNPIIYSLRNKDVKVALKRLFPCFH
The settings on record: stereoisomer not certain. In outline: as §1
Regarding `C=CCOC(=O)Cc1ccccc1`, the “odorant receptor agonist call” value is “inactive”.
Consider `C=CCc1ccccc1`, for which the “odorant receptor agonist call” value is “inactive”.
For the molecule `O=c1cc(O)c2ccccc2o1`, the “odorant receptor agonist call” value was “inactive”.
Still for that read-out and setting: under `CCC1CCC(=O)O1` (configuration not stated) stands “inactive”.

The next assay addresses T6, UniProt Q8VGU3.
T6 sequence (whole entry): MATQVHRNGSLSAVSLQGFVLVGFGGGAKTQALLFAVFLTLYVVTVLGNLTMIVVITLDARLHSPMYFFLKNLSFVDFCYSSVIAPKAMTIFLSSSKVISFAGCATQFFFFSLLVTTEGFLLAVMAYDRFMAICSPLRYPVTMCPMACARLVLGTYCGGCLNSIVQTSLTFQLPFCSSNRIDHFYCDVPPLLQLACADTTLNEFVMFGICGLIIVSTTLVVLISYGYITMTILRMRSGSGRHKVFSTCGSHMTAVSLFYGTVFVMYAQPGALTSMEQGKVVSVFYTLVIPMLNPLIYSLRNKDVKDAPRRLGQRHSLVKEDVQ
The note with it: stereoisomer not certain. In a few lines: as §1
Consider `CC(C=O)Cc1ccc2c(c1)OCO2` (configuration not stated), for which the “odorant receptor agonist call” value is “inactive”.
On the same count and under the same terms, under `CCCCC(Br)C(=O)O` (configuration not stated) stands “inactive”; under `Oc1ccccc1Br`, “inactive”.
In the case of `C=CCOC(=O)Cc1ccccc1`, the “odorant receptor agonist call” value was “inactive”.
Regarding `CCCCCCC(Br)C(=O)O` (configuration not stated), the “odorant receptor agonist call” value is “inactive”.
`C=C(C)C1CC=C(C=O)CC1` (configuration not stated): the “odorant receptor agonist call” value is “inactive”.
Consider `O=CC=Cc1ccccc1`, for which the “odorant receptor agonist call” value was “inactive”.
Regarding `Cc1ccc(OC(=O)Cc2ccccc2)cc1`, the “odorant receptor agonist call” value was “inactive”.
Consider `OCc1ccc2c(c1)OCO2`, for which the “odorant receptor agonist call” value was “inactive”.
Take `O=Cc1ccccc1`: the “odorant receptor agonist call” value was “inactive”.
Consider `O=c1cc(O)c2ccccc2o1`, for which the “odorant receptor agonist call” value is “inactive”.
In the case of `CSSC`, the “odorant receptor agonist call” value is “inactive”.
Take `COc1ccc(C=O)cc1`: the “odorant receptor agonist call” value is “inactive”.
For `O=Cc1ccc2c(c1)OCO2`, the “odorant receptor agonist call” value was “inactive”.

A further assay concerns the target T7, UniProt Q8VGV1.
T7 sequence (whole entry): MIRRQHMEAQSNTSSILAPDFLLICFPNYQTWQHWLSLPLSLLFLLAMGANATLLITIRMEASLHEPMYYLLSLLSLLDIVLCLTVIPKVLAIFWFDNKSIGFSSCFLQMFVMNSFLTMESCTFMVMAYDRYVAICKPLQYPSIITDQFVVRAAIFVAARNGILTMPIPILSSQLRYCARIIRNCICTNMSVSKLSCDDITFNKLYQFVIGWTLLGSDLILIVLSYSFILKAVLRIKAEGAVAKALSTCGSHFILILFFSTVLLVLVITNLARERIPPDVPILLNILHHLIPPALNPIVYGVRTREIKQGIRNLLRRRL
The settings on record: stereoisomer not certain. In outline: as §1
Consider `C=CCOC(=O)Cc1ccccc1`, for which the “odorant receptor agonist call” value was “inactive”.
The same measure, in the same setting: under `C=CCc1ccccc1` stands “inactive”; under `O=c1cc(O)c2ccccc2o1`, “inactive”.
With `CCC1CCC(=O)O1` (configuration not stated), the “odorant receptor agonist call” value is “inactive”.

The next assay has as its target T8, UniProt Q8VGV7.
T8 sequence (whole entry): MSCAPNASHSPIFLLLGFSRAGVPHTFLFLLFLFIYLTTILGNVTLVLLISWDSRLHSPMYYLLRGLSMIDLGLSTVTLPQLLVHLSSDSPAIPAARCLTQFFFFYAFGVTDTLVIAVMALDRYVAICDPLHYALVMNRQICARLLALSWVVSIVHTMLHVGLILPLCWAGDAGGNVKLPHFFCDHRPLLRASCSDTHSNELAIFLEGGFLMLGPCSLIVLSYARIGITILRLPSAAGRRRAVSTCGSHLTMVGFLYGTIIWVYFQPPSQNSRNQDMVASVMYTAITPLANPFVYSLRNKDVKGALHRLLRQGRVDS
The settings on record: stereoisomer not certain. In a few lines:
as §1
In the case of `CC(C=O)Cc1ccc2c(c1)OCO2` (configuration not stated), the “odorant receptor agonist call” value was “inactive”.
Regarding `CCCCC(Br)C(=O)O` (configuration not stated), the “odorant receptor agonist call” value was “inactive”.
The same measure, in the same setting: under `Oc1ccccc1Br` stands “inactive”; under `C=CCOC(=O)Cc1ccccc1`, “inactive”.
The same measure, in the same setting: under `CCCCCCC(Br)C(=O)O` (configuration not stated) stands “inactive”.
The same measure, in the same setting: under `C=C(C)C1CC=C(C=O)CC1` (configuration not stated) stands “inactive”; under `O=CC=Cc1ccccc1`, “inactive”; under `Cc1ccc(OC(=O)Cc2ccccc2)cc1`, “inactive”.
Consider `OCc1ccc2c(c1)OCO2`, for which the “odorant receptor agonist call” value was “inactive”.
For `O=Cc1ccccc1`, the “odorant receptor agonist call” value is “inactive”.
For the molecule `O=c1cc(O)c2ccccc2o1`, the “odorant receptor agonist call” value is “inactive”.
With `CSSC`, the “odorant receptor agonist call” value is “inactive”.
Still for that read-out and setting: under `COc1ccc(C=O)cc1` stands “inactive”.
The same measure, in the same setting: under `O=Cc1ccc2c(c1)OCO2` stands “inactive”.
